ChEMBL document CHEMBL3046282, “Synthesis, insecticidal activity, crystal structure, and molecular docking studies of nitenpyram analogues with an ω-hydroxyalkyl ester arm anchored on the tetrahydropyrimidine ring” (2012)
≈ marks a conversion by molar mass, not a printed value. Calls of active or inactive are those of the source. The rule behind the calls is not given here.

Tests used:
Myzus persicae [1] = assay: Insecticidal activity against Myzus persicae (green peach aphid) assessed as mortality at 25 degC after 72 hr at 20 mg/L; format: functional
Myzus persicae [2] = assay: Insecticidal activity against Myzus persicae (green peach aphid) assessed as mortality at 25 degC after 72 hr at 100 mg/L; format: functional
Nilaparvata lugens [3] = assay: Insecticidal activity against Nilaparvata lugens (brown planthopper) assessed as mortality at 25 degC after 72 hr at 20 mg/L; format: functional
Outline: (§1)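 Standard spray test with slight modification. Compounds dissolved in DMF, then serially diluted with water containing Triton X-80 (0.1 mg/L). Groups of 12 insects in glass Petri dishes sprayed with a Potter sprayer, air-dried, then held under normal rearing conditions (25±1 °C, […], 12 h light). Scored at 72 h on a 0–100 scale against a negative control, using kill count and size of live insects. Three replicates.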

Nilaparvata lugens [4] = assay: Insecticidal activity against Nilaparvata lugens (brown planthopper) assessed as mortality at 25 degC after 72 hr at 100 mg/L; format: functional; outline: as §1
Myzus persicae [5] = assay: Insecticidal activity against Myzus persicae (green peach aphid) assessed as mortality at 25 degC after 72 hr at 4 mg/L; format: functional
Nilaparvata lugens [6] = assay: Insecticidal activity against Nilaparvata lugens (brown planthopper) assessed as mortality at 25 degC after 72 hr at 4 mg/L; format: functional; outline: as §1
[7] = Binding affinity to nicotinic acetylcholine receptor assessed as hydrogen bonding
Myzus persicae [8] = assay: Insecticidal activity against Myzus persicae (green peach aphid) assessed as mortality at 25 degC after 72 hr; format: functional
Nilaparvata lugens [9] = assay: Insecticidal activity against Nilaparvata lugens (brown planthopper) assessed as mortality at 25 degC after 72 hr; format: functional

CCN(Cc1ccc(Cl)nc1)C1=C([N+](=O)[O-])CN(CCCC(=O)OCCCCCO)CN1C
mortality at 20 µg/mL (Myzus persicae [1]): 25% | mortality at 100 µg/mL (Myzus persicae [2]): 95% | mortality at 20 µg/mL (Nilaparvata lugens [3]): 15% | mortality at 100 µg/mL (Nilaparvata lugens [4]): 98%

CCN(Cc1ccc(Cl)nc1)C1=C([N+](=O)[O-])CN(CCCC(=O)OCCCCCCO)CN1C
mortality at 20 µg/mL (Myzus persicae [1]): 10% | mortality at 100 µg/mL (Myzus persicae [2]): 88% | mortality at 20 µg/mL (Nilaparvata lugens [3]): 10% | mortality at 100 µg/mL (Nilaparvata lugens [4]): 90%

CCN(Cc1ccc(Cl)nc1)C1=C([N+](=O)[O-])CN(CCCC(=O)OCCCO)CN1C
mortality at 20 µg/mL (Myzus persicae [1]): 92% | mortality at 100 µg/mL (Myzus persicae [2]): 100% | mortality at 20 µg/mL (Nilaparvata lugens [3]): 80% | mortality at 100 µg/mL (Nilaparvata lugens [4]): 100%

CCN(Cc1ccc(Cl)nc1)C1=C([N+](=O)[O-])CN(C(Cc2ccccc2)C(=O)OCCO)CN1C (centres undefined)
mortality at 20 µg/mL (Myzus persicae [1]): 15% | mortality at 100 µg/mL (Myzus persicae [2]): 90% | mortality at 20 µg/mL (Nilaparvata lugens [3]): 20% | mortality at 100 µg/mL (Nilaparvata lugens [4]): 80%

CCC(C)C(C(=O)OCCO)N1CC([N+](=O)[O-])=C(N(CC)Cc2ccc(Cl)nc2)N(C)C1 (single isomer, unassigned; (+))
mortality at 4 µg/mL (Myzus persicae [5]): 30% | mortality at 20 µg/mL (Myzus persicae [1]): 95% | mortality at 100 µg/mL (Myzus persicae [2]): 100% | mortality at 4 µg/mL (Nilaparvata lugens [6]): 35% | mortality at 20 µg/mL (Nilaparvata lugens [3]): 95% | mortality at 100 µg/mL (Nilaparvata lugens [4]): 100%

CCN(Cc1ccc(Cl)nc1)C1=C([N+](=O)[O-])CN(CC(=O)OCCCCCO)CN1C
mortality at 20 µg/mL (Myzus persicae [1]): 25% | mortality at 100 µg/mL (Myzus persicae [2]): 100% | mortality at 20 µg/mL (Nilaparvata lugens [3]): 23% | mortality at 100 µg/mL (Nilaparvata lugens [4]): 90%

CCN(Cc1ccc(Cl)nc1)C1=C([N+](=O)[O-])CN(CCC(=O)OCCCCCO)CN1C
mortality at 20 µg/mL (Myzus persicae [1]): 50% | mortality at 100 µg/mL (Myzus persicae [2]): 98% | mortality at 20 µg/mL (Nilaparvata lugens [3]): 40% | mortality at 100 µg/mL (Nilaparvata lugens [4]): 100%

CCN(Cc1ccc(Cl)nc1)C1=C([N+](=O)[O-])CN(CCC(=O)OCCCCO)CN1C
mortality at 20 µg/mL (Myzus persicae [1]): 83% | mortality at 100 µg/mL (Myzus persicae [2]): 100% | mortality at 20 µg/mL (Nilaparvata lugens [3]): 80% | mortality at 100 µg/mL (Nilaparvata lugens [4]): 100%

CCN(Cc1ccc(Cl)nc1)C1=C([N+](=O)[O-])CN(C(CC(C)C)C(=O)OCCO)CN1C (centres undefined)
Activity [7]: Active | LC50 (Myzus persicae [8]; Myzus persicae, 72 h): 0.17 µg/mL (≈ 0.362 µM) | LC50 (Nilaparvata lugens [9]): 0.17 µg/mL (≈ 0.362 µM) | mortality at 4 µg/mL (Myzus persicae [5]): 100% | mortality at 20 µg/mL (Myzus persicae [1]): 100% | mortality at 100 µg/mL (Myzus persicae [2]): 100% | mortality at 4 µg/mL (Nilaparvata lugens [6]): 95% | mortality at 20 µg/mL (Nilaparvata lugens [3]): 100% | mortality at 100 µg/mL (Nilaparvata lugens [4]): 100%

CCN(Cc1ccc(Cl)nc1)C1=C([N+](=O)[O-])CN(CCC(=O)OCCCO)CN1C
mortality at 4 µg/mL (Myzus persicae [5]): 55% | mortality at 20 µg/mL (Myzus persicae [1]): 100% | mortality at 100 µg/mL (Myzus persicae [2]): 100% | mortality at 4 µg/mL (Nilaparvata lugens [6]): 70% | mortality at 20 µg/mL (Nilaparvata lugens [3]): 98% | mortality at 100 µg/mL (Nilaparvata lugens [4]): 100%

CCN(Cc1ccc(Cl)nc1)C1=C([N+](=O)[O-])CN(CCCC(=O)OCCCCO)CN1C
mortality at 20 µg/mL (Myzus persicae [1]): 70% | mortality at 100 µg/mL (Myzus persicae [2]): 95% | mortality at 20 µg/mL (Nilaparvata lugens [3]): 78% | mortality at 100 µg/mL (Nilaparvata lugens [4]): 100%

CCN(Cc1ccc(Cl)nc1)C1=C([N+](=O)[O-])CN(CCCC(=O)OCCO)CN1C
mortality at 4 µg/mL (Myzus persicae [5]): 10% | mortality at 20 µg/mL (Myzus persicae [1]): 100% | mortality at 100 µg/mL (Myzus persicae [2]): 100% | mortality at 20 µg/mL (Nilaparvata lugens [3]): 90% | mortality at 100 µg/mL (Nilaparvata lugens [4]): 100%

CCCOC(=O)CCN1CC([N+](=O)[O-])=C(N(CC)Cc2ccc(Cl)nc2)N(C)C1
mortality at 4 µg/mL (Nilaparvata lugens [6]): 75% | mortality at 20 µg/mL (Nilaparvata lugens [3]): 100% | mortality at 100 µg/mL (Nilaparvata lugens [4]): 100%

CCN(Cc1ccc(Cl)nc1)C1=C([N+](=O)[O-])CN(CC(=O)OCCCCO)CN1C
mortality at 20 µg/mL (Myzus persicae [1]): 33% | mortality at 100 µg/mL (Myzus persicae [2]): 100% | mortality at 20 µg/mL (Nilaparvata lugens [3]): 30% | mortality at 100 µg/mL (Nilaparvata lugens [4]): 95%

CCN(Cc1ccc(Cl)nc1)C1=C([N+](=O)[O-])CN(CCC(=O)OCCO)CN1C
Activity [7]: Active | LC50 (Nilaparvata lugens [9]): 0.154 µg/mL (≈ 0.36 µM) | mortality at 4 µg/mL (Myzus persicae [5]): 100% | mortality at 20 µg/mL (Myzus persicae [1]): 100% | mortality at 100 µg/mL (Myzus persicae [2]): 100% | mortality at 4 µg/mL (Nilaparvata lugens [6]): 100% | mortality at 20 µg/mL (Nilaparvata lugens [3]): 100% | mortality at 100 µg/mL (Nilaparvata lugens [4]): 100%

CCN(Cc1ccc(Cl)nc1)C1=C([N+](=O)[O-])CN(C(CC(C)C)C(=O)OC)CN1C (centres undefined)
LC50 (Nilaparvata lugens [9]): 0.216 µg/mL (≈ 0.491 µM) | mortality at 4 µg/mL (Nilaparvata lugens [6]): 50% | mortality at 20 µg/mL (Nilaparvata lugens [3]): 100% | mortality at 100 µg/mL (Nilaparvata lugens [4]): 100%

CCN(Cc1ccc(Cl)nc1)C1=C([N+](=O)[O-])CN(CC(=O)OCCO)CN1C
mortality at 20 µg/mL (Myzus persicae [1]): 58% | mortality at 100 µg/mL (Myzus persicae [2]): 100% | mortality at 20 µg/mL (Nilaparvata lugens [3]): 50% | mortality at 100 µg/mL (Nilaparvata lugens [4]): 100%

CCN(Cc1ccc(Cl)nc1)C1=C([N+](=O)[O-])CN(CCC(=O)OCCCCCCO)CN1C
mortality at 20 µg/mL (Myzus persicae [1]): 33% | mortality at 100 µg/mL (Myzus persicae [2]): 95% | mortality at 20 µg/mL (Nilaparvata lugens [3]): 25% | mortality at 100 µg/mL (Nilaparvata lugens [4]): 90%

CCN(Cc1ccc(Cl)nc1)C1=C([N+](=O)[O-])CN(C(C(=O)OCCO)C(C)C)CN1C (centres undefined)
mortality at 20 µg/mL (Myzus persicae [1]): 58% | mortality at 100 µg/mL (Myzus persicae [2]): 100% | mortality at 20 µg/mL (Nilaparvata lugens [3]): 65% | mortality at 100 µg/mL (Nilaparvata lugens [4]): 95%

CCN(Cc1ccc(Cl)nc1)C1=C([N+](=O)[O-])CN(C(C)C(=O)OCCO)CN1C (single isomer, unassigned; (+))
mortality at 20 µg/mL (Myzus persicae [1]): 40% | mortality at 100 µg/mL (Myzus persicae [2]): 100% | mortality at 20 µg/mL (Nilaparvata lugens [3]): 45% | mortality at 100 µg/mL (Nilaparvata lugens [4]): 95%

CCN(Cc1ccc(Cl)nc1)C1=C([N+](=O)[O-])CN(C(Cc2ccc(O)cc2)C(=O)OCCO)CN1C (single isomer, unassigned; (+))
mortality at 20 µg/mL (Myzus persicae [1]): 10% | mortality at 100 µg/mL (Myzus persicae [2]): 85% | mortality at 20 µg/mL (Nilaparvata lugens [3]): 15% | mortality at 100 µg/mL (Nilaparvata lugens [4]): 80%

CCN(Cc1ccc(Cl)nc1)/C(=C/[N+](=O)[O-])NC [NITENPYRAM]
LC100 (Myzus persicae [8]): 0.129 mg/L | mortality at 4 µg/mL (Myzus persicae [5]): 100% | mortality at 20 µg/mL (Myzus persicae [1]): 100% | mortality at 100 µg/mL (Myzus persicae [2]): 100% | mortality at 4 µg/mL (Nilaparvata lugens [6]): 100% | mortality at 20 µg/mL (Nilaparvata lugens [3]): 100% | mortality at 100 µg/mL (Nilaparvata lugens [4]): 100%

CCN(Cc1ccc(Cl)nc1)C1=C([N+](=O)[O-])CN(CCC(=O)OC(C)C)CN1C
mortality at 4 µg/mL (Nilaparvata lugens [6]): 70% | mortality at 20 µg/mL (Nilaparvata lugens [3]): 100% | mortality at 100 µg/mL (Nilaparvata lugens [4]): 100%

CCN(Cc1ccc(Cl)nc1)C1=C([N+](=O)[O-])CN(CC(=O)OCCCCCCO)CN1C
mortality at 20 µg/mL (Myzus persicae [1]): 10% | mortality at 100 µg/mL (Myzus persicae [2]): 95% | mortality at 20 µg/mL (Nilaparvata lugens [3]): 15% | mortality at 100 µg/mL (Nilaparvata lugens [4]): 90%

CCN(Cc1ccc(Cl)nc1)C1=C([N+](=O)[O-])CN(C(C(=O)OCCO)c2ccc(Cl)cc2)CN1C (centres undefined)
mortality at 20 µg/mL (Myzus persicae [1]): 25% | mortality at 100 µg/mL (Myzus persicae [2]): 95% | mortality at 20 µg/mL (Nilaparvata lugens [3]): 25% | mortality at 100 µg/mL (Nilaparvata lugens [4]): 95%

CCN(Cc1ccc(Cl)nc1)C1=C([N+](=O)[O-])CN(CC(=O)OCCCO)CN1C
mortality at 20 µg/mL (Myzus persicae [1]): 50% | mortality at 100 µg/mL (Myzus persicae [2]): 100% | mortality at 20 µg/mL (Nilaparvata lugens [3]): 45% | mortality at 100 µg/mL (Nilaparvata lugens [4]): 100%
